RGS4 block: human RGS4 inhibition. B-score at 10 µM. actives 0.45% (n = 310,000). P49798. HEK293 M3R/RGS4 inducible, Fluo-4 calcium flux; stronger effect = higher value; triggered by carbachol at its EC20. AID 463165;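 active = B-score, a plate-corrected calcium signal, over three deviations above library mean, with baseline fluorescence within five deviations of library mean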;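 note: RGS4 expression induced by doxycycline in cells with stable M3 receptor; B-score is computed from the integrated fluorescence ratio over baseline after carbachol; higher B-score means a larger calcium signal and so more RGS4 inhibition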
Target sequence (P49798 whole entry, looked up): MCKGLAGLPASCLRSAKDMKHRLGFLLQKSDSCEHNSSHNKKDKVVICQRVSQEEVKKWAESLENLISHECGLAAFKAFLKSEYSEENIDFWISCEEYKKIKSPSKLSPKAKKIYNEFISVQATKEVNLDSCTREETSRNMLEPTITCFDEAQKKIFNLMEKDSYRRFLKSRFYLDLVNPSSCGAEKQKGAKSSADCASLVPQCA
MrgX1 allo act: allosterically activates human MrgX1 receptor signaling; MrgX1-HEK293, Fluo-4 calcium flux, FDSS; stronger effect = higher value; AID 588675; actives 0.63% (n = 310,000); B-score at 10 µM;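 active = plate-corrected calcium response at least 3 library SD above typical, normal starting fluorescence, not activating the receptor alone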;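 note: compound read alongside a low EC10 to EC30 dose of BAM8-22 agonist; peak minus trough fluorescence over baseline measured at the second addition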
Target sequence (Q96LB2 whole entry, looked up): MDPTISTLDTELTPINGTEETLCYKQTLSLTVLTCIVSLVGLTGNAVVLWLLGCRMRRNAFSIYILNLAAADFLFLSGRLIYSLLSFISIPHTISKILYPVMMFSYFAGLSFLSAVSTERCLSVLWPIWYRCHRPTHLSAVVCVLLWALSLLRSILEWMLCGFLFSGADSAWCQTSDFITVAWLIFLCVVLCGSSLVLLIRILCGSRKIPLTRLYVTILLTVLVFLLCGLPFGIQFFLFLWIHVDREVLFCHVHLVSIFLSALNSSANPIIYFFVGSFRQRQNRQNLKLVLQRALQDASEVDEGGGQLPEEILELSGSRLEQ
MrgX1 antag: blocks BAM8-22 activation of human MrgX1 receptor; Q96LB2; MRGX1-HEK293 calcium flux, Fluo-4, BAM8-22 antagonism; stronger effect = lower value; B-score at 10 µM; actives 1.3% (n = 310,000);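 active = calcium-response B-score plate-corrected more than 3 library SD below zero, starting fluorescence within 5 deviations, no agonist response on first addition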;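 note: peak minus trough fluorescence over baseline after final BAM8-22 challenge near maximal dose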
MrgX1 ag: agonists of human MrgX1 receptor. AID 588627. actives 0.44% (n = 310,000). MrgX1-HEK293 cells, Fluo-4 calcium fluorescence, agonist mode; stronger effect = higher value. B-score at 10 µM. Q96LB2;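 active = calcium response B-score plate-corrected fluorescence ratio at least 3 library SD, with starting fluorescence B-score inside 5 SD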
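System – MrgX1-expressing HEK293 cells · Incubation – cells plated overnight, dye loaded 0.5 h 37 °C, 0.5 h room temperature · Technique – kinetic Fluo-4 NW fluorescence of intracellular calcium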
RGS4 act: RGS4 potentiation or activation; actives 0.92% (n = 310,000); HEK293 M3R/inducible RGS4, carbachol calcium flux Fluo4; stronger effect = lower value; B-score at 10 µM;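 active = B-score of the integrated calcium signal more than 4 SD below the library mean, with starting fluorescence not abnormally high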;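 note: negative B-score means reduced calcium response which marks RGS4 activation or potentiation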
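Test system: HEK293 cells with stable M3R and inducible RGS4; also added: carbachol at ECmax as muscarinic agonist stimulus; schedule: dye loading 30 min 37 °C, buffer rest 30 min RT; technique: kinetic calcium fluorescence imaging with Fluo4-AM dye, 2 µM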
MrgX1 antag conf: human MrgX1 receptor antagonism, re-confirmation screen; shares compounds with MrgX1 antag; MrgX1-HEK293, BAM8-22 calcium flux, Fluo-4; stronger effect = lower value; AID 602420; actives 19% (n = 2,300); remaining BAM8-22 calcium response % of control (stronger effect = lower value), % at 10 µM;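 active = remaining agonist calcium response no higher than 100% minus 3 SD of agonist-only control wells, with starting fluorescence near control levels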;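 note: agonist BAM8-22 given at a near maximal EC90 to ECmax level; peak minus minimum fluorescence divided by baseline after agonist addition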
HEK293 Ca flux: MrgX1 antagonist counter-screen hit in parental HEK293 cells; shares compounds with MrgX1 antag; Fluo-4 calcium fluorescence, FDSS; fluorescence ratio F(max-min)/F0 at 10 µM; actives 2% (n = 4,000); AID 624111;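 active = duplicate-averaged calcium fluorescence ratio at least three times the standard deviation of buffer wells, a nonspecific response in parental cells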
HEK293 Ca counter: activity in parental HEK293 cells without MrgX1. fluorescence ratio F(max-min)/F0 at 10 µM. parental HEK293 calcium flux, Fluo-4 fluorescence ratio; stronger effect = higher value. actives 0.4% (n = 4,000). shares compounds with MrgX1 antag. AID 624114;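 active = calcium fluorescence ratio, averaged over duplicates, at least 3 SD of the buffer-well ratio, meaning a nonspecific response in receptor-free cells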;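 note: untransfected parental HEK293 lacking MrgX1 used as counterscreen for MrgX1 allosteric activators; fluorescence change taken during the second addition on a kinetic imager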
HEK293 Ca cntr2: activity in parental HEK293 cells lacking MrgX1 receptor; shares compounds with MrgX1 antag; Fluo-4 calcium fluorescence (FDSS); stronger effect = higher value; fluorescence ratio F(max-min)/F0 at 10 µM; actives 8.7% (n = 4,000);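 active = calcium fluorescence ratio at least three times the spread of buffer wells, meaning a non-specific response in parental cells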
Of the large screens only hits and unclear results are named; the others gave an inactive call (follow-up assays come after a bar, where shown). This is a sample that favours compounds with a hit; in the whole collection about 3.5% have one here.

COc1cccc(NC(=O)c2ccccc2Br)c1	none
O=C(O)[C@H](Cc1ccccc1)NC(=O)N1CCN(c2cccc(C(F)(F)F)c2)CC1	none
O=C(Nc1ncc2c(n1)-c1ccccc1OC2)c1ccc(F)cc1	none
Cc1ccc(CCNC(=O)CCS(=O)(=O)c2ccc(Br)cc2)cc1	MrgX1 antag -8.1 | MrgX1 antag conf inactive | HEK293 Ca flux inactive | HEK293 Ca counter inactive | HEK293 Ca cntr2 inactive
CCc1cccc2cc3c(N)c(C(=O)Nc4ccc(S(=O)(=O)N5CCCC5)cc4)sc3nc12	MrgX1 antag -9.7 | MrgX1 antag conf inactive | HEK293 Ca flux 0.41 | HEK293 Ca counter inactive | HEK293 Ca cntr2 inactive
ClC(/C=N/n1cnnc1)=C/c1ccccc1	none
CCC(=O)Nc1nnc(-c2cccs2)s1	MrgX1 antag -5.1 | MrgX1 antag conf inactive | HEK293 Ca flux inactive | HEK293 Ca counter inactive | HEK293 Ca cntr2 inactive
O=C(Nc1cccc(F)c1)Nc1ccnn1C1CCN(C(=O)c2cscn2)CC1	MrgX1 antag -7.3 | MrgX1 antag conf inactive | HEK293 Ca flux inactive | HEK293 Ca counter inactive | HEK293 Ca cntr2 inactive
CCOC(=O)c1cnc(SC)nc1Oc1cccc(NS(=O)(=O)c2ccc(F)cc2)c1	MrgX1 antag -6.8 | MrgX1 antag conf inactive | HEK293 Ca flux inactive | HEK293 Ca counter inactive | HEK293 Ca cntr2 inactive
Cc1nc(N2CCOCC2)c2c(C)c(C(=O)Nc3ccc(F)cc3Cl)sc2n1	none
CCn1c2ccccc2c2cc(NC(=O)COC(=O)c3ccc(O)cc3)ccc21	MrgX1 antag -7.7 | MrgX1 antag conf inactive | HEK293 Ca flux inactive | HEK293 Ca counter inactive | HEK293 Ca cntr2 inactive
CCCC1(C)NC(=O)c2ccccc2O1 (stereo not given)	MrgX1 antag -4.9 | MrgX1 antag conf inactive | HEK293 Ca flux inactive | HEK293 Ca counter inactive | HEK293 Ca cntr2 inactive
CC(=O)Nc1ccc2c(c1)c1ccccc1n2C(C)=O	none
Cc1nn(C)c(C(=O)N/N=C/c2cc3c(cc2Br)OCO3)c1Br	none
Nc1nc(/C=C/c2ccc(F)cc2)nc(-c2ccccc2O)n1	MrgX1 antag -6.8 | MrgX1 antag conf 84% | HEK293 Ca flux inactive | HEK293 Ca counter inactive | HEK293 Ca cntr2 inactive
COc1ccc(C(=O)NC2CCN(C(=S)Nc3ccc(C)cc3)CC2)cc1	MrgX1 antag -4.7 | MrgX1 antag conf inactive | HEK293 Ca flux inactive | HEK293 Ca counter inactive | HEK293 Ca cntr2 inactive
CCc1cccc(C)c1NC(=S)NCc1ccc2[nH]c(C)cc2c1	MrgX1 antag -9.1 | MrgX1 antag conf inactive | HEK293 Ca flux inactive | HEK293 Ca counter inactive | HEK293 Ca cntr2 inactive
C/C(CCc1ccccc1)=N/NC(=O)C(=O)NCc1ccccc1	none
Nc1ccc(Oc2ccc3c(c2)C(=O)NC3=O)cc1	none
CCCN1CCC(NC(=O)C2CC=CCC2C(=O)O)CC1 (stereo not given)	none
COc1ccc(CCNc2cc(=O)[nH]c(N)n2)cc1	MrgX1 antag -6.8 | MrgX1 antag conf inactive | HEK293 Ca flux inactive | HEK293 Ca counter inactive | HEK293 Ca cntr2 inactive
COC(=O)C1CSC(C(=O)OC)N1C(=O)CN1CCN(c2ccccc2)CC1 (stereo not given)	MrgX1 antag -8.1 | MrgX1 antag conf 77.3% | HEK293 Ca flux inactive | HEK293 Ca counter inactive | HEK293 Ca cntr2 inactive
CCn1ccnc1CN1CCc2c([nH]c3ccccc23)C1C(C)(C)C (stereo not given)	none
CN1C(=O)N(C)C2C1N(CN1CCCCC1)C(=O)N2CN1CCCCC1 (stereo not given)	MrgX1 antag -4.9 | MrgX1 antag conf 84% | HEK293 Ca flux inactive | HEK293 Ca counter inactive | HEK293 Ca cntr2 inactive
Cc1ccccc1Cc1c(C)nc2c(C(=O)NCc3ccc4c(c3)OCO4)cnn2c1C	MrgX1 antag -4.8 | MrgX1 antag conf inactive | HEK293 Ca flux inactive | HEK293 Ca counter inactive | HEK293 Ca cntr2 inactive
O=Cc1nc(-c2ccc(Cl)cc2)n2ccccc12	none
O=[N+]([O-])c1ccc(CSc2ncnc3c2ncn3[C@@H]2O[C@H](CO)[C@@H](O)[C@H]2O)cc1	none (no result: RGS4 block, RGS4 act)
O=C(NCCNC(=O)c1cnccn1)c1cccc(Cl)c1	none
O=C(CNc1cccc(S(=O)(=O)N2CCOCC2)c1)Nc1ccccc1F	MrgX1 antag -5.1 | MrgX1 antag conf inactive | HEK293 Ca flux inactive | HEK293 Ca counter inactive | HEK293 Ca cntr2 inactive
Cc1ccc(C(=O)Nc2nc3ccccc3n3nnnc23)cc1	MrgX1 antag -11 | MrgX1 antag conf 84% | HEK293 Ca flux inactive | HEK293 Ca counter inactive | HEK293 Ca cntr2 inactive
Oc1c(Cl)cc(Cl)cc1CNn1cnnc1	none
O=C1NC2(CCCc3ccccc32)C(=O)N1CCOc1ccc(Br)cc1 (stereo not given)	none
CC(C)CC(c1nnnn1CC1CCCO1)N1CCN(Cc2ccc3c(c2)OCO3)CC1 (stereo not given)	MrgX1 antag -5 | MrgX1 antag conf inactive | HEK293 Ca flux inactive | HEK293 Ca counter inactive | HEK293 Ca cntr2 inactive
CCC(=O)N(Cc1cc2cccc(C)c2[nH]c1=O)c1ccccc1OC	MrgX1 antag -5.3 | MrgX1 antag conf inactive | HEK293 Ca flux inactive | HEK293 Ca counter inactive | HEK293 Ca cntr2 inactive
CCOc1ccc(C2(C)NC(=O)N(CCN(C)C)C2=O)cc1 (stereo not given)	none
CCc1cc2c(=O)oc(-c3ccc(F)cc3)nc2s1	none
Cc1c(Cl)ccc(S(=O)(=O)NCCCn2ccnc2)c1Cl	none
Cc1ccc(S(=O)(=O)N2CCC(C(=O)OCC(=O)Nc3cc(S(C)(=O)=O)ccc3Cl)CC2)cc1C	none
CCOC(=O)C1CCN(C(=O)c2ccc(N(C)S(=O)(=O)c3ccc(OC)cc3)cc2)CC1	none
O=C(NC(NC(=S)Nc1ccc(Cl)cc1)C(Cl)(Cl)Cl)c1ccco1 (stereo not given)	none

High-throughput results: PubChem BioAssay, Johns Hopkins Ion Channel Center
